Source: ChEMBL document CHEMBL2177027, “Exploring the directionality of 5-substitutions in a new series of 5-alkylaminopyrazolo[4,3-e]1,2,4-triazolo[1,5-c]pyrimidine as a strategy to design novel human a(3) adenosine receptor antagonists” (J Med Chem, 2012)

Legend:
[1] = Selectivity ratio of Ki for human adenosine A1 receptor expressed in CHO cell membrane to Ki for human adenosine A2A receptor expressed in CHO cell membrane; type: cell-based
[2] = target: Adenosine receptors; A1 & A3 (Homo sapiens) (UniProt P30542+P0DMS8); assay: Selectivity ratio of Ki for human adenosine A1 receptor expressed in CHO cell membrane to Ki for human adenosine A3 receptor expressed in CHO cell membrane; type: cell-based
Adenosine receptor A3 = target: T1, Adenosine receptor A3 (Homo sapiens, UniProt P0DMS8); assay: Displacement of [3H]NECA from human adenosine A3 receptor expressed in CHO cell membrane; type: cell membranes
T1 sequence (P0DMS8 whole entry): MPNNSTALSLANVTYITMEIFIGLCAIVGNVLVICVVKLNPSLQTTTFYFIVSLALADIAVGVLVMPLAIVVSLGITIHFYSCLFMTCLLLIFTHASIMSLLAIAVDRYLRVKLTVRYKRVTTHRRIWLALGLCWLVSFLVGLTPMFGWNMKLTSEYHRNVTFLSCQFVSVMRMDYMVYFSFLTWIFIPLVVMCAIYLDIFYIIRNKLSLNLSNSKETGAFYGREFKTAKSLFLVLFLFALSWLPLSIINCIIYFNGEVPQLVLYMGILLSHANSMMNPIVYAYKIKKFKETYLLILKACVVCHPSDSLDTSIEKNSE
Method in brief: (§1)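 CHO cells stably transfected with the human receptor subtype. Membranes were prepared by a 1000g spin to clear fragments and nuclei, then pelleted from the supernatant at 100 000g. Pellet was resuspended in the respective binding buffer, frozen in liquid nitrogen and stored until radioligand competition binding.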

[3] = Selectivity ratio of Ki for human adenosine A2A receptor expressed in CHO cell membrane to Ki for human adenosine A3 receptor expressed in CHO cell membrane; type: cell-based
Adenosine receptor A1 = target: T2, Adenosine receptor A1 (Homo sapiens, UniProt P30542); assay: Displacement of [3H]CCPA from human adenosine A1 receptor expressed in CHO cell membrane; type: cell membranes; method in brief: as §1
T2 sequence (P30542 whole entry): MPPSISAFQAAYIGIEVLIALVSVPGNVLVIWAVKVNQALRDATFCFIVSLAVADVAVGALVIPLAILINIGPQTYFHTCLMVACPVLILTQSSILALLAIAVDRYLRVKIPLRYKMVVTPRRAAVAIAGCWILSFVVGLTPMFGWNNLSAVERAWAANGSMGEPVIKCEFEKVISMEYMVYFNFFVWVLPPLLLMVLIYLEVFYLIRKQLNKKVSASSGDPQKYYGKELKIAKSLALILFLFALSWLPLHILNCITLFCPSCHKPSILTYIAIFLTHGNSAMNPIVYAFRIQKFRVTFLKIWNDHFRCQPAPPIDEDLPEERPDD

Adenosine receptor A2a = Adenosine receptor A2a (Homo sapiens, UniProt P29274); assay: Displacement of [3H]NECA from human adenosine A2A receptor expressed in CHO cell membrane; type: cell membranes; method in brief: as §1
Adenosine receptor A2b = target: T3, Adenosine receptor A2b (Homo sapiens, UniProt P29275); assay: Antagonist activity at human adenosine A2B receptor expressed in CHO cells assessed as NECA-induced adenylate cyclase activity; type: functional, cell-based
T3 sequence (P29275 whole entry): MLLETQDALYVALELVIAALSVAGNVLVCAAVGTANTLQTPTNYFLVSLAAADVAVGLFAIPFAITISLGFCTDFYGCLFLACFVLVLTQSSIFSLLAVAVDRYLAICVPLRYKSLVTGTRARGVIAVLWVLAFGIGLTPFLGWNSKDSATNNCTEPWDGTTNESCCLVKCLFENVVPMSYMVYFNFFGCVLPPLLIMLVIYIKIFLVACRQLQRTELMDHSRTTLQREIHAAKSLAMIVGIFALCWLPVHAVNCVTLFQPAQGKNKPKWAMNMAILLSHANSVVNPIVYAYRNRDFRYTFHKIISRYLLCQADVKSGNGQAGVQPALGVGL
Method in brief: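 Membranes from stably transfected CHO cells made with a single high-speed spin of the homogenate. Incubated 20 min with about 150 000 cpm [α-³²P]ATP in mixture lacking EDTA and NaCl. IC50 taken from concentration-dependent inhibition of NECA-stimulated adenylyl cyclase using Hill equation.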

Chain of Adenosine receptor A2a (P29274 whole entry): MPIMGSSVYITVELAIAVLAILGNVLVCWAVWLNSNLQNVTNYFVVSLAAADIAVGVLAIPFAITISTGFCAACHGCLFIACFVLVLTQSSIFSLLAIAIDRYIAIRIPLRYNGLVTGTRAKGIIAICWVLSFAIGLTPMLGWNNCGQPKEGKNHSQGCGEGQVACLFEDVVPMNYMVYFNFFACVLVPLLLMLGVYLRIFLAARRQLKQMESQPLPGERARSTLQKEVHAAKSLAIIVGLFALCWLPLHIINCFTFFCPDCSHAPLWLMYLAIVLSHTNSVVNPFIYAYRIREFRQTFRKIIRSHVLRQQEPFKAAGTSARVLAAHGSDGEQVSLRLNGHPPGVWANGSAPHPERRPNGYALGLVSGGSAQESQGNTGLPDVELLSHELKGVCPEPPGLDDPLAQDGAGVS

Compound | Ratio Ki [2] | Ki (Adenosine receptor A3) | Ki (Adenosine receptor A1) | Ki (Adenosine receptor A2a) | Ki (Adenosine receptor A2b) | Ratio Ki [1] | Ratio Ki [3]
COc1ccc(CNc2nc3nn(C)cc3c3nc(-c4ccco4)nn23)cc1 | 63.9 | 6.92 nM | 442 nM | 177 nM | 9840 nM | 2.5 | 25.6
Cn1cc2c(nc(NC(c3ccccc3)c3ccccc3)n3nc(-c4ccco4)nc23)n1 | 204 | 0.83 nM | 169 nM | 900 nM | > 10000 nM | 0.19 | 1080
Cn1cc2c(nc(NCC3CCCCC3)n3nc(-c4ccco4)nc23)n1 | 17 | 47.3 nM | 802 nM | 814 nM | 9650 nM | 0.98 | 17.2
Cn1cc2c(nc(NCc3ccccc3)n3nc(-c4ccco4)nc23)n1 | 212 | 2.49 nM | 527 nM | 91 nM | 3330 nM | 5.79 | 36.5
Cn1cc2c(nc(N3CCOCC3)n3nc(-c4ccco4)nc23)n1 | 4.71 | 514 nM | 2420 nM | 1670 nM | > 10000 nM | 1.45 | 3.25
Cn1cc2c(nc(NCCc3c[nH]c4ccccc34)n3nc(-c4ccco4)nc23)n1 | 40.4 | 30.9 nM | 1250 nM | 77 nM | 2870 nM | 16.2 | 2.49
Cn1cc2c(nc(NCCCCCCO)n3nc(-c4ccco4)nc23)n1 | 3.1 | 156 nM | 483 nM | 109 nM | > 10000 nM | 4.43 | 0.7
C[C@H](Nc1nc2nn(C)cc2c2nc(-c3ccco3)nn12)c1ccccc1 | 1130 | 0.3 nM | 338 nM | 55.2 nM | 5290 nM | 6.12 | 184
Cn1cc2c(nc(N(Cc3ccccc3)Cc3ccccc3)n3nc(-c4ccco4)nc23)n1 | 1.76 | 404 nM | 711 nM | 1150 nM | > 10000 nM | 0.62 | 2.85
Cn1cc2c(nc(NCCc3ccccc3)n3nc(-c4ccco4)nc23)n1 | 13.9 | 52.8 nM | 733 nM | 46.1 nM | 2790 nM | 15.9 | 0.87
COc1ccc(CNc2nc3nn(C)cc3c3nc(-c4ccco4)nn23)cc1OC | 129 | 21.1 nM | 2720 nM | 64.1 nM | > 3000 nM | 42.3 | 3.04
Cn1cc2c(nc(NCCOc3ccccc3)n3nc(-c4ccco4)nc23)n1 | 16.7 | 38.6 nM | 646 nM | 121 nM | 7500 nM | 5.34 | 3.13
CN(c1nc2nn(C)cc2c2nc(-c3ccco3)nn12)C1CCCCC1 | 31.2 | 32.7 nM | 1020 nM | 2730 nM | > 10000 nM | 0.37 | 83.5
Cn1cc2c(nc(NC3CCCCC3)n3nc(-c4ccco4)nc23)n1 | 19.4 | 8.57 nM | 166 nM | 233 nM | 6320 nM | 0.71 | 27.2
CCCCCN(CCCCC)c1nc2nn(C)cc2c2nc(-c3ccco3)nn12 | 4.04 | 824 nM | 3330 nM | 7490 nM | > 10000 nM | 0.44 | 9.09
Cn1cc2c(nc(N3CCCCC3)n3nc(-c4ccco4)nc23)n1 | 56.4 | 38.1 nM | 2150 nM | 352 nM | > 10000 nM | 6.11 | 9.24

More lines, main results first:

Ratio Ki [2] | Ki (Adenosine receptor A3) | Ki (Adenosine receptor A1) | Ki (Adenosine receptor A2a) | Ki (Adenosine receptor A2b) | Compound | Ratio Ki [1] | Ratio Ki [3]
9.76 | 246 nM | 2400 nM | 407 nM | > 10000 nM | COCCNc1nc2nn(C)cc2c2nc(-c3ccco3)nn12 | 5.9 | 1.65
27.8 | 5.93 nM | 165 nM | 272 nM | 4810 nM | CC[C@@H](C)Nc1nc2nn(C)cc2c2nc(-c3ccco3)nn12 | 0.61 | 45.9
9.76 | 34.1 nM | 333 nM | 389 nM | 9720 nM | CC(C)Nc1nc2nn(C)cc2c2nc(-c3ccco3)nn12 | 0.86 | 11.4
28.9 | 36.7 nM | 1060 nM | 1380 nM | > 10000 nM | CCCCN(C)c1nc2nn(C)cc2c2nc(-c3ccco3)nn12 | 0.77 | 37.6
25 | 5.23 nM | 131 nM | 248 nM | 3860 nM | CCC(C)Nc1nc2nn(C)cc2c2nc(-c3ccco3)nn12 (racemic) | 0.53 | 47.4
2.1 | 309 nM | 649 nM | 157 nM | 7470 nM | Cn1cc2c(nc(NCCO)n3nc(-c4ccco4)nc23)n1 | 4.13 | 0.51
11.4 | 1330 nM | 15200 nM | 7690 nM | > 10000 nM | CN1CCN(c2nc3nn(C)cc3c3nc(-c4ccco4)nn23)CC1 | 1.98 | 5.78
158 | 3.82 nM | 605 nM | 512 nM | > 10000 nM | CCCCC(CC)CNc1nc2nn(C)cc2c2nc(-c3ccco3)nn12 (stereo not drawn) | 1.18 | 134
7.55 | 130 nM | 982 nM | 3230 nM | > 10000 nM | Cn1cc2c(nc(NC(C)(C)CC(C)(C)C)n3nc(-c4ccco4)nc23)n1 | 0.3 | 24.8
42.6 | 182 nM | 7750 nM | 6120 nM | > 10000 nM | CCOc1nc2nn(C)cc2c2nc(-c3ccco3)nn12 | 1.27 | 33.6
17.9 | 367 nM | 6560 nM | 29900 nM | > 10000 nM | Cn1cc2c(nc(Cl)n3nc(-c4ccco4)nc23)n1 | 0.22 | 81.5
0.88 | 241 nM | 212 nM | 155 nM | 9300 nM | Cn1cc2c(nc(NCCCO)n3nc(-c4ccco4)nc23)n1 | 1.37 | 0.64
9.6 | 17.6 nM | 169 nM | 83.9 nM | 1110 nM | Cn1cc2c(nc(NC3CCC3)n3nc(-c4ccco4)nc23)n1 | 2.01 | 4.77
